Assays:
Assay type in all cases: functional
Settings in all cases: read-out: GI
MOLT-4 = assay: Antitumor activity against human MOLT-4 cells assessed as growth inhibition at 10 uM relative to control
In short: (§1)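 After drug addition, plates were incubated 48 h at 37 °C under 5% CO2. Adherent cells were fixed with cold TCA (10% final, 60 min, 4 °C) and suspension cells with 16% final TCA. Staining used 0.4% SRB in 1% acetic acid, solubilized in 10 mM trizma, read at A515. Percent growth was calculated from time-zero, control and treated absorbances.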

ACHN = assay: Antitumor activity against human ACHN cells assessed as growth inhibition at 10 uM relative to control; in short: as §1
COLO 205 = assay: Antitumor activity against human COLO 205 cells assessed as growth inhibition at 10 uM relative to control; in short: as §1
SR = assay: Antitumor activity against human SR cells assessed as growth inhibition at 10 uM relative to control
In short: (§2)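 Drug exposure 48 h at 37 °C, 5% CO2. Adherent cells fixed with cold TCA (10% final), suspension cells with TCA (16% final). Stained with 0.4% SRB in 1% acetic acid, dissolved in 10 mM Tris, A515. Growth relative to time-zero and untreated control.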

RPMI-8226 = assay: Antitumor activity against human RPMI-8226 cells assessed as growth inhibition at 10 uM relative to control; in short: as §1
CCRF-CEM = assay: Antitumor activity against human CCRF-CEM cells assessed as growth inhibition at 10 uM relative to control; in short: as §1
BT-549 = assay: Antitumor activity against human BT-549 cells assessed as growth inhibition at 10 uM relative to control; in short: as §1
MDA-MB-468 = assay: Antitumor activity against human MDA-MB-468 cells assessed as growth inhibition at 10 uM relative to control; in short: as §1
T47D = assay: Antitumor activity against human T47D cells assessed as growth inhibition at 10 uM relative to control; in short: as §2
DU-145 = assay: Antitumor activity against human DU-145 cells assessed as growth inhibition at 10 uM relative to control; in short: as §1
UO-31 = assay: Antitumor activity against human UO-31 cells assessed as growth inhibition at 10 uM relative to control; in short: as §2
KM12 = assay: Antitumor activity against human KM12 cells assessed as growth inhibition at 10 uM relative to control; in short: as §1
K562 = assay: Antitumor activity against human K562 cells assessed as growth inhibition at 10 uM relative to control; in short: as §1
IGROV-1 = assay: Antitumor activity against human IGROV-1 cells assessed as growth inhibition at 10 uM relative to control; in short: as §1
OVCAR-8 = assay: Antitumor activity against human OVCAR-8 cells assessed as growth inhibition at 10 uM relative to control; in short: as §1
SF-539 = assay: Antitumor activity against human SF-539 cells assessed as growth inhibition at 10 uM relative to control; in short: as §1
A498 = assay: Antitumor activity against human A498 cells assessed as growth inhibition at 10 uM relative to control; in short: as §1
SF-268 = assay: Antitumor activity against human SF-268 cells assessed as growth inhibition at 10 uM relative to control; in short: as §1
HCC 2998 = assay: Antitumor activity against human HCC 2998 cells assessed as growth inhibition at 10 uM relative to control; in short: as §1
U-251 = assay: Antitumor activity against human U-251 cells assessed as growth inhibition at 10 uM relative to control; in short: as §2
LOX IMVI = assay: Antitumor activity against human LOX IMVI cells assessed as growth inhibition at 10 uM relative to control; in short: as §1
HOP-62 = assay: Antitumor activity against human HOP-62 cells assessed as growth inhibition at 10 uM relative to control; in short: as §1
OVCAR-3 = assay: Antitumor activity against human OVCAR-3 cells assessed as growth inhibition at 10 uM relative to control; in short: as §1
RXF 393 = assay: Antitumor activity against human RXF 393 cells assessed as growth inhibition at 10 uM relative to control; in short: as §1
SK-MEL-5 = assay: Antitumor activity against human SK-MEL-5 cells assessed as growth inhibition at 10 uM relative to control; in short: as §2
HCT-116 = assay: Antitumor activity against human HCT-116 cells assessed as growth inhibition at 10 uM relative to control; in short: as §1
HL-60 = assay: Antitumor activity against human HL-60 cells assessed as growth inhibition at 10 uM relative to control; in short: as §1
Malme-3M = assay: Antitumor activity against human Malme-3M cells assessed as growth inhibition at 10 uM relative to control; in short: as §1
SW-620 = assay: Antitumor activity against human SW-620 cells assessed as growth inhibition at 10 uM relative to control; in short: as §2
MDA-MB-231 = assay: Antitumor activity against human MDA-MB-231 cells assessed as growth inhibition at 10 uM relative to control; in short: as §1
SK-MEL-28 = assay: Antitumor activity against human SK-MEL-28 cells assessed as growth inhibition at 10 uM relative to control; in short: as §2
PC-3 = assay: Antitumor activity against human PC-3 cells assessed as growth inhibition at 10 uM relative to control; in short: as §1
NCI-H322M = assay: Antitumor activity against human NCI-H322M cells assessed as growth inhibition at 10 uM relative to control; in short: as §1
MDA-MB-435 = assay: Antitumor activity against human MDA-MB-435 cells assessed as growth inhibition at 10 uM relative to control; in short: as §1
NCI-H522 = assay: Antitumor activity against human NCI-H522 cells assessed as growth inhibition at 10 uM relative to control; in short: as §1
M14 = assay: Antitumor activity against human M14 cells assessed as growth inhibition at 10 uM relative to control; in short: as §1
NCI-H23 = assay: Antitumor activity against human NCI-H23 cells assessed as growth inhibition at 10 uM relative to control; in short: as §1
HOP-92 = assay: Antitumor activity against human HOP-92 cells assessed as growth inhibition at 10 uM relative to control; in short: as §1
NCI-H226 = assay: Antitumor activity against human NCI-H226 cells assessed as growth inhibition at 10 uM relative to control; in short: as §1
SF-295 = assay: Antitumor activity against human SF-295 cells assessed as growth inhibition at 10 uM relative to control; in short: as §1
NCI/ADR-RES = assay: Antitumor activity against human NCI-ADR-RES cells assessed as growth inhibition at 10 uM relative to control; in short: as §1
Hs-578T = assay: Antitumor activity against human Hs-578T cells assessed as growth inhibition at 10 uM relative to control; in short: as §1
SNB-75 = assay: Antitumor activity against human SNB-75 cells assessed as growth inhibition at 10 uM relative to control; in short: as §2
SNB-19 = assay: Antitumor activity against human SNB-19 cells assessed as growth inhibition at 10 uM relative to control; in short: as §2
786-0 = assay: Antitumor activity against human 786-0 cells assessed as growth inhibition at 10 uM relative to control; in short: as §1
EKVX = assay: Antitumor activity against human EKVX cells assessed as growth inhibition at 10 uM relative to control; in short: as §1

## N#Cc1c(-c2ccc(Cl)cc2)nc(N2NC(=O)CC2=N)nc1N1CCOCC1
MOLT-4
  inhibition of growth at 10 µM: < 1%
ACHN
  inhibition of growth at 10 µM: < 1%
COLO 205
  inhibition of growth at 10 µM: < 1%
SR
  inhibition of growth at 10 µM: < 1%
RPMI-8226
  inhibition of growth at 10 µM: < 1%
CCRF-CEM
  inhibition of growth at 10 µM: < 1%
BT-549
  inhibition of growth at 10 µM: < 1%
MDA-MB-468
  inhibition of growth at 10 µM: < 1%
T47D
  inhibition of growth at 10 µM: < 1%
DU-145
  inhibition of growth at 10 µM: < 1%
UO-31
  inhibition of growth at 10 µM: 24.6%
KM12
  inhibition of growth at 10 µM: < 1%
K562
  inhibition of growth at 10 µM: < 1%
IGROV-1
  inhibition of growth at 10 µM: < 1%
OVCAR-8
  inhibition of growth at 10 µM: < 1%
SF-539
  inhibition of growth at 10 µM: < 1%
A498
  inhibition of growth at 10 µM: 34.3%
SF-268
  inhibition of growth at 10 µM: < 1%
HCC 2998
  inhibition of growth at 10 µM: < 1%
U-251
  inhibition of growth at 10 µM: < 1%
LOX IMVI
  inhibition of growth at 10 µM: < 1%
HOP-62
  inhibition of growth at 10 µM: < 1%
OVCAR-3
  inhibition of growth at 10 µM: < 1%
RXF 393
  inhibition of growth at 10 µM: < 1%
SK-MEL-5
  inhibition of growth at 10 µM: < 1%
HCT-116
  inhibition of growth at 10 µM: < 1%
HL-60
  inhibition of growth at 10 µM: < 1%
Malme-3M
  inhibition of growth at 10 µM: 58%
SW-620
  inhibition of growth at 10 µM: < 1%
MDA-MB-231
  inhibition of growth at 10 µM: < 1%
SK-MEL-28
  inhibition of growth at 10 µM: < 1%
PC-3
  inhibition of growth at 10 µM: < 1%
NCI-H322M
  inhibition of growth at 10 µM: < 1%
MDA-MB-435
  inhibition of growth at 10 µM: < 1%
NCI-H522
  inhibition of growth at 10 µM: 13.6%
M14
  inhibition of growth at 10 µM: < 1%
NCI-H23
  inhibition of growth at 10 µM: < 1%
HOP-92
  inhibition of growth at 10 µM: 12.6%
NCI-H226
  inhibition of growth at 10 µM: < 1%
SF-295
  inhibition of growth at 10 µM: < 1%
NCI/ADR-RES
  inhibition of growth at 10 µM: < 1%
Hs-578T
  inhibition of growth at 10 µM: < 1%
SNB-75
  inhibition of growth at 10 µM: 24.3%
SNB-19
  inhibition of growth at 10 µM: < 1%
786-0
  inhibition of growth at 10 µM: < 1%
EKVX
  inhibition of growth at 10 µM: < 1%

## CC1=NN(c2nc(-c3ccc(Cl)cc3)c(C#N)c(N3CCOCC3)n2)C(=O)C1
MOLT-4
  inhibition of growth at 10 µM: < 1%
ACHN
  inhibition of growth at 10 µM: 26.4%
COLO 205
  inhibition of growth at 10 µM: < 1%
SR
  inhibition of growth at 10 µM: < 1%
RPMI-8226
  inhibition of growth at 10 µM: 42.9%
CCRF-CEM
  inhibition of growth at 10 µM: 14.1%
BT-549
  inhibition of growth at 10 µM: 33.9%
MDA-MB-468
  inhibition of growth at 10 µM: < 1%
T47D
  inhibition of growth at 10 µM: < 1%
DU-145
  inhibition of growth at 10 µM: < 1%
UO-31
  inhibition of growth at 10 µM: 28.1%
KM12
  inhibition of growth at 10 µM: < 1%
K562
  inhibition of growth at 10 µM: < 1%
IGROV-1
  inhibition of growth at 10 µM: 19%
OVCAR-8
  inhibition of growth at 10 µM: < 1%
SF-539
  inhibition of growth at 10 µM: < 1%
A498
  inhibition of growth at 10 µM: 42%
SF-268
  inhibition of growth at 10 µM: < 1%
HCC 2998
  inhibition of growth at 10 µM: < 1%
U-251
  inhibition of growth at 10 µM: < 1%
LOX IMVI
  inhibition of growth at 10 µM: 24.5%
HOP-62
  inhibition of growth at 10 µM: 12.6%
OVCAR-3
  inhibition of growth at 10 µM: 49.8%
RXF 393
  inhibition of growth at 10 µM: 56.6%
SK-MEL-5
  inhibition of growth at 10 µM: < 1%
HCT-116
  inhibition of growth at 10 µM: < 1%
HL-60
  inhibition of growth at 10 µM: 18.2%
Malme-3M
  inhibition of growth at 10 µM: < 1%
SW-620
  inhibition of growth at 10 µM: 14.8%
MDA-MB-231
  inhibition of growth at 10 µM: < 1%
SK-MEL-28
  inhibition of growth at 10 µM: 12.9%
PC-3
  inhibition of growth at 10 µM: < 1%
NCI-H322M
  inhibition of growth at 10 µM: < 1%
MDA-MB-435
  inhibition of growth at 10 µM: 12.2%
NCI-H522
  inhibition of growth at 10 µM: 21.1%
M14
  inhibition of growth at 10 µM: 10%
NCI-H23
  inhibition of growth at 10 µM: 19.3%
HOP-92
  inhibition of growth at 10 µM: 93.7%
NCI-H226
  inhibition of growth at 10 µM: 10.2%
SF-295
  inhibition of growth at 10 µM: < 1%
NCI/ADR-RES
  inhibition of growth at 10 µM: < 1%
Hs-578T
  inhibition of growth at 10 µM: 45.4%
SNB-75
  inhibition of growth at 10 µM: 43.5%
SNB-19
  inhibition of growth at 10 µM: < 1%
786-0
  inhibition of growth at 10 µM: 13.4%
EKVX
  inhibition of growth at 10 µM: 11.2%
